Published values collected from several papers.
Protocols differ between the studies behind these lines.
Target: High affinity nerve growth factor receptor (NTRK1, Homo sapiens, UniProt P04629)

SMILES | assay | conditions | remaining binding [%]
CC(C)(C)c1ccc(-c2nc(CBr)nn2-c2cccc(O)c2)cc1 | cell-free assay, competition with immobilised ligand | 10 µM | 71
CN1CCN(c2ccc(Nc3nccc(-c4cccc([N+](=O)[O-])c4)n3)cc2C(F)(F)F)CC1 | binding | 10 µM | 13
CC(C)(O)c1cncc(-c2nc3ccc(F)cc3n2C2CC2)c1 | cell-free assay, competition with immobilised ligand | 1 µM | 100
N[C@H]1CCN(c2nccc(-c3cnn4ncccc34)n2)C1 | binding | 1 µM | 85
CCS(=O)(=O)c1cc2cc(C[C@@](O)(CC(C)(C)c3ccc(F)cc3C(N)=O)C(F)(F)F)[nH]c2cn1 | cell-free assay, competition with immobilised ligand | 1 µM | 74
Cc1cnc(Nc2ccc(C(=O)N3CCC(N4CCCC4)CC3)cc2)nc1-c1cc2ccccc2s1 | binding, competition with immobilised ligand | 1 µM | 0.3
C[C@@H]1CCN(c2nccc(-c3cnn4ncccc34)n2)C1 | binding | 1 µM | 61
Cc1nccc(COC(=O)N2C[C@@H]3[C@@H](CNC(=O)c4ccc5[nH]nnc5c4)[C@@H]3C2)n1 | cell-free assay, competition with immobilised ligand | 1 µM | 94
COc1ncc2cc3ccccc3nc2c1C#N | cell-free assay, competition with immobilised ligand | 5 µM | 100
Cc1cnn2ncc(-c3ccnc(N(C)C)n3)c2c1 | binding | 1 µM | 80
O=C(c1ccc(Nc2ncc(Cl)c(-c3ccc(Cl)s3)n2)cc1)N1CCC(N2CCCC2)CC1 | binding, competition with immobilised ligand | 1 µM | 1.3
COc1cnc(Nc2cccc(S(N)(=O)=O)c2)nc1N1CCN(c2ccccc2)CC1 | binding, competition with immobilised ligand | 1 µM | 58
Cn1cc(Cl)c2c(Oc3c(F)cc(Nc4cc(Cl)nc(N)n4)cc3F)ccnc21 | cell-free assay, competition with immobilised ligand | 0.1 µM | 74
CN(C)c1nccc(-c2cnn3ncccc23)n1 | binding | 1 µM | 68
CNC(=O)[C@@H]1CC[C@@H](n2c(-c3ccc4cnccc4c3)nc3ccc(C(=O)NCc4cccc(C(N)=O)c4)cc32)C1 | binding, competition with immobilised ligand | 1 µM | 92
O=C(NCCCC1CCCCC1)c1ccc(CNC(=O)c2cnn(-c3ccccc3)c2C(F)(F)F)cc1 | cell-free assay, competition with immobilised ligand | 0.1 µM | 100
O=C(NCCCN1CCOCC1)c1ccc(Nc2nccc(-c3cc4ccccc4s3)n2)cc1 | binding, competition with immobilised ligand | 1 µM | 19
Cc1cc(-n2nc(Cc3cc(F)cc(C(F)(F)F)c3)nc2C)ccc1C(N)=O | cell-free assay, competition with immobilised ligand | 1 µM | 97
CN(C)c1ncc(F)c(-c2cnn3ncccc23)n1 | binding | 1 µM | 97
O=C(Nc1c[nH]nc1C(=O)NC1CCNCC1)c1cc(F)cc(F)c1 | binding, competition with immobilised ligand | 1 µM | 100
CC1CCCN1c1nccc(-c2cnn3ncccc23)n1 (stereo not drawn) | binding | 1 µM | 87
c1cncc(-c2cccc(Nc3nccc(NC4CCCCC4)n3)c2)c1 | binding, competition with immobilised ligand | 10 µM | 5.3
c1cnn2ncc(-c3ccnc(N4CCC45COC5)n3)c2c1 | binding | 1 µM | 53
Cc1nc(N2CC[C@@H](O)C2)ncc1-c1cc(C(F)(F)F)cc2[nH]ncc12 | cell-free assay, competition with immobilised ligand | 1 µM | 56
